# Results taken from publication PMC6350648 (Drug Design, Development and Therapy, 2019).
# No end group written: not given here.
# Legend:
# [1] = test system: methicillin-resistant S. aureus (MRSA) (NCTC12493); assay: MIC/MBC broth-dilution assay; type: cell-based, Staphylococcus aureus; conditions: MHB pH 7.4, 512 to 1 µM twofold, 1% DMSO
# In short: (§1)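 Broth dilution was run in Mueller Hinton Broth, pH 7.4, with peptide at final 512 to 1 µM in twofold steps. Peptide stocks were in DMSO, giving final 1% (v/v) DMSO, also used alone as vehicle control. Controls were culture without peptide for growth and fresh MHB as blank. Positive controls were 5 mg/L vancomycin (S. aureus, MRSA, E. faecalis) and 5 mg/L amphotericin B (C. albicans). Five independent experiments were run.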
# U251MG cells = assay: MTT assay; type: cell-based, human; conditions: peptides in serum-free medium
# In short: (§2)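 For MTT viability, MDA-MB-435S, U251MG, HCT116 and MCF-7 were grown in DMEM, and NCI-H157 and PC-3 in RPMI 1640. All media had 10% FBS and 1% penicillin–streptomycin. Peptides were diluted in serum-free medium. Untreated cells defined 100% viability, and LD50 was the median lethal dose. Values are the mean with standard error from five independent experiments.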
# [2] = test system: Escherichia coli (NCTC10418); assay: MIC/MBC broth-dilution assay; type: cell-based; conditions: E. coli NCTC10418, MHB pH 7.4, 512 to 1 µM twofold, 1% DMSO
# In short: as §1
# [3] = test system: Staphylococcus aureus (NCTC10788); assay: MIC/MBC broth-dilution assay; type: cell-based; conditions: S. aureus NCTC10788, MHB pH 7.4, 512 to 1 µM twofold, 1% DMSO
# In short: as §1
# MDA-MB-435S cells = assay: MTT assay; type: cell-based, human; conditions: MB435s (MDA-MB-435S); peptides in serum-free medium
# In short: as §2
# [4] = test system: Enterococcus faecalis (NCTC12697); assay: MIC/MBC broth-dilution assay; type: cell-based; conditions: E. faecalis NCTC12697, MHB pH 7.4, 512 to 1 µM twofold, 1% DMSO
# In short: as §1
# [5] = test system: Candida albicans (NCYC1467); assay: MIC/MBC broth-dilution assay; type: cell-based; conditions: C. albicans NCYC1467, MHB pH 7.4, 512 to 1 µM twofold, 1% DMSO
# In short: as §1
# MCF-7 cells [6] = assay: MTT assay; type: cell-based, human; conditions: peptides in serum-free medium
# In short: as §2
# horse erythrocytes = assay: Hemolysis assay; type: cell-based; conditions: peptides in PBS, 512 to 1 µM, 1% Triton-X100 = 100%
# In short: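 Horse erythrocytes were exposed to peptide in PBS at 512 to 1 µM. Erythrocytes in PBS defined 0% hemolysis and 1% (v/v) Triton X-100 defined 100%. HC50 (µM) was the concentration giving half-maximal hemolysis. Values are the mean with standard error from five independent experiments.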
# NCI-H157 cells = assay: MTT assay; type: cell-based, human; conditions: peptides in serum-free medium
# In short: as §2
# MCF-7 cells [7] = type: cell-based, human; conditions: MCF-7, 10 µM peptide; 100% = 1% TritonX-100; five replicates
# HCT116 cells = assay: MTT assay; type: cell-based, human; conditions: peptides in serum-free medium
# In short: as §2
# PC-3 cells = assay: MTT assay; type: cell-based, human; conditions: peptides in serum-free medium
# In short: as §2
# [8] = test system: selected human cancer cell lines; assay: MTT assay, all cancer cell lines examined; type: cell-based; conditions: all six cancer cell lines
# In short: as §2
Substance,MBC [1] [µM],MIC [1] [µM],LD50 of MTT assays (U251MG cells) [µM],MBC [2] [µM],MIC [2] [µM],MBC [3] [µM],MIC [3] [µM],LD50 of MTT assays (MDA-MB-435S cells) [µM],MBC [4] [µM],MIC [4] [µM],MBC [5] [µM],MIC [5] [µM],LD50 of MTT assays (MCF-7 cells [6]) [µM],HC50 of hemolysis on erythrocytes (horse erythrocytes) [µM],LD50 of MTT assays (NCI-H157 cells) [µM],LDH release (MCF-7 cells [7]),LD50 of MTT assays (HCT116 cells) [µM],LD50 of MTT assays (PC-3 cells) [µM],LD50 (MTT) for all the cell lines examined [8] [µM]
"FLSLIPAAISAVSALANHF-NH2 [PSPHa, Phylloseptin-PHa]",128,64,34.67,> 512,> 512,16,8,28.48,> 512,> 512,32,32,24.05,52.17,37.61,not as potent as PSPHa2–5,36.64,37.96,–
FLSLIPKAISAISALANHF-NH2 [PSPHa2],32,16,36.46,128,64,4,4,19.56,64,64,16,8,26.49,34.86,35.34,–,37.4,35.11,–
FLSLIPKAISAISALINHF-NH2 [PSPHa3],32,32,10.85,> 512,> 512,2,2,3.994,32,32,4,4,10.48,9.266,2.865,–,11.71,9.164,–
FLSLIPKAISAVSALANHF-NH2 [PSPHa1],32,16,33.65,128,128,8,8,32.41,32,32,32,16,45.69,197.7,41.73,lowest degree of LDH release,35.16,32.89,–
FLSLIPKIISAISALIKHF-NH2 [PSPHa5],128,64,4.059,> 512,> 512,2,2,3.553,32,16,128,32,3.753,1.074,3.614,–,4.421,4.256,< 5
FLSLIPKIISAISALINHF-NH2 [PSPHa4],256,128,9.547,> 512,> 512,2,2,4.802,64,32,128,32,15.01,2.766,2.265,–,6.779,9.35,–
